Measured values taken from ChEMBL document CHEMBL1124192, “Cyclopentenylcytosine. A carbocyclic nucleoside with antitumor and antiviral properties” (J Med Chem, 1988).
Values after ≈ are worked out from the molar mass of the structure shown. Values joined by “and” are separate entries in the source; they are usually repeats but may differ in a detail not shown here. Equal values may be shown once.

Key:
[1] = Ratio of minimum drug concentration to ID50 of the compound (Indiana strain); format: ADME
[2] = system: Vesicular stomatitis virus; assay: Inhibitory dose of compound required to inhibit cytopathogenic effects of vesicular stomatitis RNA virus with indiana strain in L929 cells; format: functional
[3] = system: Vesicular stomatitis virus; assay: Tested for inhibition of virus-induced cytopathogenic effect and cytotoxicity of compound against vesicular stomatitis RNA virus with indiana strain in L929 cell; format: functional
Human alphaherpesvirus 2 [4] = assay: Dose of compound required to inhibit the herpes simplex type-2 MS virus induced cytopathogenic effects; format: functional; conditions: read-out: ID50 (the source's name)
Method in brief: (§1)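 Southern Research CPE inhibition test in Vero host cells. Confluent monolayers in 96-well plates received drug (minimum seven concentrations, cytotoxic to noncytotoxic) plus virus at 32 CCID50 per 0.1 mL, in triplicate, with cell, virus and drug-cytotoxicity controls. Incubated at 37 °C, 2% CO2. CPE scored microscopically at 3–4 days. VR = 0.1 × sum of CE-grade differences from virus control, halved for partially cytotoxic wells.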

Human alphaherpesvirus 1 [5] = assay: Degree of inhibition of virus-induced cytopathogenic effect and the degree of cytotoxicity produced by compound against herpes simplex type-1 virus E-377(TK+ ); format: functional; method in brief: as §1
Human alphaherpesvirus 2 [6] = assay: Degree of inhibition of virus-induced cytopathogenic effect and the degree of cytotoxicity produced by compound against herpes simplex type-2 MS virus; format: functional; method in brief: as §1
Human alphaherpesvirus 1 [7] = assay: Dose of compound required to inhibit the herpes simplex type-1 virusE-377(TK+ ) induced cytopathogenic effects; format: functional; conditions: read-out: ID50 (the source's name); method in brief: as §1
[8] = system: unidentified influenza virus; assay: Tested for inhibition of virus-induced cytopathogenic effect and cytotoxicity of compound against influenza virus with A2/Aichi/2/68 strain in MDCK cell; format: functional
[9] = system: unidentified influenza virus; assay: Inhibitory dose of compound required to inhibit cytopathogenic effects of influenza virus with A2/Aichi/2/68 strain in MDCK cells; format: functional; conditions: read-out: ID50 (the source's name)
Punta Toro virus [10] = assay: Tested for inhibition of virus-induced cytopathogenic effect and cytotoxicity of compound against Punta toro virus with adames strain in vero cell; format: functional
[11] = system: Japanese encephalitis virus; assay: Tested for inhibition of virus-induced cytopathogenic effect and cytotoxicity of compound against Japanese encephalitis virus with […] strain in vero cell; format: functional
Punta Toro virus [12] = assay: Inhibitory dose of compound required to inhibit cytopathogenic effects of Punta toro virus with adames strain in vero cells; format: functional; conditions: read-out: ID50 (the source's name)
[13] = Ratio of minimum drug concentration to ID50 of the compound(Adems strain); format: ADME
[14] = system: Japanese encephalitis virus; assay: Inhibitory dose of compound required to inhibit cytopathogenic effects of Japanese encephalitis virus with […] strain in vero cells; format: functional; conditions: read-out: ID50 (the source's name)
Yellow fever virus [15] = assay: Tested for inhibition of virus-induced cytopathogenic effect and cytotoxicity of compound against yellow fever (virus) with Asibi strain in vero cell; format: functional
Yellow fever virus [16] = assay: Inhibitory dose of compound required to inhibit cytopathogenic effects yellow fever (virus) with Asibi strain in vero cell; format: functional; conditions: read-out: ID50 (the source's name)
Human alphaherpesvirus 1 [17] = assay: Dose of compound required to inhibit the herpes simplex type-1 virus HF(TK- )induced cytopathogenic effects; format: functional; method in brief: as §1
Human alphaherpesvirus 1 [18] = assay: Degree of inhibition of virus-induced cytopathogenic effect and the degree of cytotoxicity produced by compound against herpes simplex type-1 virus HF(TK- ); format: functional; method in brief: as §1

Nc1nccc2c1ncn2[C@@H]1C[C@H](CO)[C@@H](O)[C@H]1O [3-DEAZAARISTEROMYCIN A]
Therapeutic index [1]: 1.6
selectivity ratio ([1]; read-out: Therapeutic index): 2.3
ID50 [2]: 4.3 µg/mL and 2 µg/mL
Virus rating [3]: 2.1 and 3

Nc1nc2c(ncn2COCCO)c(=O)[nH]1 [ACYCLOVIR]
IC50 (Human alphaherpesvirus 2 [4]): 5.3 µg/mL (≈ 23.5 µM)
Virus rating (Human alphaherpesvirus 1 [5]): 6.7
Virus rating (Human alphaherpesvirus 2 [6]): 4.5
IC50 (Human alphaherpesvirus 1 [7]): 0.7 µg/mL (≈ 3.11 µM)

NC(=O)c1ncn([C@@H]2O[C@H](CO)[C@@H](O)[C@H]2O)n1 [RIBAVIRIN]
Virus rating [8]: 3.6
IC50 [9]: 18.7 µg/mL (≈ 76.6 µM)
Virus rating (Punta Toro virus [10]): 1.8
Virus rating [11]: 2.4
IC50 (Punta Toro virus [12]): 20.1 µg/mL (≈ 82.3 µM)
selectivity ratio ([13]; read-out: Therapeutic index): 5
IC50 [14]: 3 µg/mL (≈ 12.3 µM)

c1c[se]cn1 [SELENAZOLE]
Virus rating (Yellow fever virus [15]): 2.4
IC50 (Yellow fever virus [16]): 0.6 µg/mL (≈ 4.54 µM)
selectivity ratio ([13]; read-out: Therapeutic ratio): 1.8

Nc1ncnc2c1ncn2[C@@H]1O[C@H](CO)[C@@H](O)[C@@H]1O [VIDARABINE]
IC50 (Human alphaherpesvirus 2 [4]): 49.9 µg/mL (≈ 187 µM)
Virus rating (Human alphaherpesvirus 1 [5]): 1.8
ID50 (Human alphaherpesvirus 1 [17]): 1.9 µg/mL (≈ 7.11 µM)
IC50 (Human alphaherpesvirus 1 [17]; Human alphaherpesvirus 1, read-out: ID50 (the source's name)): 2.1 µg/mL (≈ 7.86 µM)
Virus rating (Human alphaherpesvirus 2 [6]): 1.3
Virus rating (Human alphaherpesvirus 1 [18]): 3.3 and 2.9
IC50 (Human alphaherpesvirus 1 [7]): 13.6 µg/mL (≈ 50.9 µM)
